From ChEMBL document CHEMBL4825756, “New Design Rules for Developing Potent Cell-Active Inhibitors of the Nucleosome Remodeling Factor (NURF) via BPTF Bromodomain Inhibition” (J Med Chem, 2021)
The source made the active and inactive calls. The rule behind the calls is not given here.

Tests used:
[1] = target: T1, Bromodomain-containing protein 9 (Homo sapiens, UniProt Q9H8M2); assay: Binding affinity to BRD9 (unknown origin) by BROMOscan method
T1 sequence (Q9H8M2 whole entry): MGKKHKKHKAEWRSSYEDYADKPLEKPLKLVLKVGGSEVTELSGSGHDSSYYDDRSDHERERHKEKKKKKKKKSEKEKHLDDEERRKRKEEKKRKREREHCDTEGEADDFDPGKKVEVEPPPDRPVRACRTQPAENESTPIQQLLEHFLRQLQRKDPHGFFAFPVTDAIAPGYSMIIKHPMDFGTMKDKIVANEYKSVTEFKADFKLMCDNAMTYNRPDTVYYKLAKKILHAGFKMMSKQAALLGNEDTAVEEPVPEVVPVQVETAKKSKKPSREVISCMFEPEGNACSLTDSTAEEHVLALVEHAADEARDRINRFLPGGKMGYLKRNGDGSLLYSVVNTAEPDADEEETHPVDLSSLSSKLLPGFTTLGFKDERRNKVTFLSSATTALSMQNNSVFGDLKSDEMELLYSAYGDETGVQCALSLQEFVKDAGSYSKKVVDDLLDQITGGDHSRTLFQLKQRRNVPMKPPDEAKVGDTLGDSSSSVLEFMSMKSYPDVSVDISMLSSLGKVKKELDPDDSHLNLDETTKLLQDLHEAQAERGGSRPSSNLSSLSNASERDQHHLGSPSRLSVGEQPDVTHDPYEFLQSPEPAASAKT

[2] = target: T2, Histone acetyltransferase KAT2B (Homo sapiens, UniProt Q92831); assay: Binding affinity to PCAF (unknown origin) by BROMOscan method
Target sequence in this assay (Q92831 whole entry): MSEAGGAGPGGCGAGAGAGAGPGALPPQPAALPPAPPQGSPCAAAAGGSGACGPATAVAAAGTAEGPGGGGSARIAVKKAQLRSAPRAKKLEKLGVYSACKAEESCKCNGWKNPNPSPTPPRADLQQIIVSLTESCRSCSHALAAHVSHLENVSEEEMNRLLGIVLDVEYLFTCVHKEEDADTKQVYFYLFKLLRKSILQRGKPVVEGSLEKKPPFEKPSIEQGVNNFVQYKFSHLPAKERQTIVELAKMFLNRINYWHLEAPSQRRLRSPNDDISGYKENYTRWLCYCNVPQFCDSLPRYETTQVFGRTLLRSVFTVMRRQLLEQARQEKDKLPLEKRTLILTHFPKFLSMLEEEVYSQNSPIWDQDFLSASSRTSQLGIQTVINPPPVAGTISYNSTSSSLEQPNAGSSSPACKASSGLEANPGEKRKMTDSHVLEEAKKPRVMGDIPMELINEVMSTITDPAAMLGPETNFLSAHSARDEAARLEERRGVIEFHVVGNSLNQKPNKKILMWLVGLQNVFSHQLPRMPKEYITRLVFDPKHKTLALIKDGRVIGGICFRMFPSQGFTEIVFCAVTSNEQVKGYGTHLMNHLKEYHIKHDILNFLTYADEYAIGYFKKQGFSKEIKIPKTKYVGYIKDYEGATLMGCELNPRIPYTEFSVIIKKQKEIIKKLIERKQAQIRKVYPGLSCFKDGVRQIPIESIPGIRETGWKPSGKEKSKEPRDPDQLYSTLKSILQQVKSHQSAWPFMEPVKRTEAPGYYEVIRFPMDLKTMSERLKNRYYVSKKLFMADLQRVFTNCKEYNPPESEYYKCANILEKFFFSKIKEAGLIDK

EpH4 [3] = assay: Upregulation of Myc mRNA in mouse EpH4 cells at 5 uM after 24 hrs by qRT-PCR analysis; type: functional, cell-based
Outline: (§1)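 Murine Eph4 mammary epithelial cells were treated at 5 μM for 24 h and harvested in trizol. Transcripts were quantified by SYBR Green qPCR. Group differences were tested by one-way ANOVA at p<0.05.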

EpH4 [4] = assay: Upregulation of sfn mRNA in mouse EpH4 cells at 5 uM after 24 hrs by qRT-PCR analysis; type: functional, cell-based; outline: as §1
4T1 [5] = assay: Growth inhibition of mouse 4T1 cells BPTF knock down assessed as reduction cell viability 15 uM in presence of doxorubicin incubated for 4 days by MTS assay relative to control; type: functional, cell-based; conditions: time 4.0 day
Outline: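 4T1 cells with shRNA BPTF knockdown, grown in DMEM with 10% FBS, 2 mM glutamine and pen-strep, were seeded at 4000/well and allowed to adhere overnight. They were treated 4 days in complete medium with one of three inhibitor doses chosen from toxicity curves, combined with 50 nM doxorubicin. MTS absorbance was read at 490 nm. Fraction survival was set against untreated cells (1.0) and blank (0.0).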

EpH4 [6] = assay: Upregulation of sprr1a mRNA in mouse EpH4 cells at 5 uM after 24 hrs by qRT-PCR analysis; type: functional, cell-based; outline: as §1
4T1 [7] = assay: Growth inhibition of mouse 4T1 cells assessed as reduction cell viability 5 to 15 uM in presence of doxorubicin incubated for 4 days by MTS assay relative to control; type: functional, cell-based; conditions: dose 5-15 µM, time 4.0 day
Outline: (§2)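 Mouse 4T1 breast cancer cells in DMEM with 10% FBS, 2 mM glutamine and penicillin-streptomycin, 4000 cells/well, adhered overnight. Three inhibitor doses, chosen from toxicity curves, given for 4 days alone or with 50 nM doxorubicin, also in shRNA BPTF-knockdown cells. MTS absorbance read at 490 nm; fraction survival scaled to untreated cells (1.0) and blank (0.0); N=3, mean ± SEM.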

[8] = target: T3, Bromodomain-containing protein 4 (Homo sapiens, UniProt O60885); assay: Inhibition of HIS9-tagged BRD4 (unknown origin) expressed in Escherichia coli BL21 (DE3) cells incubated for 30 mins by AlphaScreen assay
[9] = target: Histone acetyltransferase KAT2A (Homo sapiens) (UniProt Q92830); assay: Inhibition of GCN5L2 (unknown origin) at 140 nM by BROMOscan method relative to control
[10] = target: Chromatin remodeling regulator CECR2 (Homo sapiens) (UniProt Q9BXF3); assay: Binding affinity to 5FW-labeled CECR2 (unknown origin) expressed in Escherichia coli BL21 (DE3) cells at 7.4 to 200 uM by PrOF NMR analysis; conditions: dose 7.4-200 µM
Outline: (§3)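 Protein-observed 19F NMR with 5-fluorotryptophan-labelled protein. Each ligand is titrated and the change in chemical shift relative to a control sample is plotted against ligand concentration to give a binding isotherm. Kd is taken from a fit to the quadratic binding equation, which uses total ligand and total protein concentrations.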

[11] = target: Chromatin remodeling regulator CECR2 (Homo sapiens) (UniProt Q9BXF3); assay: Inhibition of CECR2 (unknown origin) at 140 nM by BROMOscan method relative to control
[12] = target: T3, Bromodomain-containing protein 4; assay: Binding affinity to BRD4 BD1 (unknown origin) by BROMOscan method
[13] = target: T2, Histone acetyltransferase KAT2B; assay: Binding affinity to 5FW-labeled PCAF (unknown origin) expressed in Escherichia coli BL21 (DE3) cells at 7.4 to 200 uM by PrOF NMR analysis; conditions: dose 7.4-200 µM; outline: as §3
Target sequence in this assay (Q92831 whole entry, looked up): as the sequence (Q92831 whole entry) above

4T1 [14] = assay: Growth inhibition of mouse 4T1 cells assessed as reduction cell viability 2.5 to 8 uM in presence of doxorubicin incubated for 4 days by MTS assay relative to control; type: functional, cell-based; conditions: dose 2.5-8 µM, time 4.0 day; outline: as §2
[15] = target: Nucleosome-remodeling factor subunit BPTF (Homo sapiens, UniProt Q12830); assay: Binding affinity to 5FW-labeled BPTF (unknown origin) expressed in Escherichia coli BL21 (DE3) cells by PrOF NMR analysis

Chromatin remodeling regulator CECR2 (Homo sapiens), sequence (Q9BXF3 whole entry, looked up): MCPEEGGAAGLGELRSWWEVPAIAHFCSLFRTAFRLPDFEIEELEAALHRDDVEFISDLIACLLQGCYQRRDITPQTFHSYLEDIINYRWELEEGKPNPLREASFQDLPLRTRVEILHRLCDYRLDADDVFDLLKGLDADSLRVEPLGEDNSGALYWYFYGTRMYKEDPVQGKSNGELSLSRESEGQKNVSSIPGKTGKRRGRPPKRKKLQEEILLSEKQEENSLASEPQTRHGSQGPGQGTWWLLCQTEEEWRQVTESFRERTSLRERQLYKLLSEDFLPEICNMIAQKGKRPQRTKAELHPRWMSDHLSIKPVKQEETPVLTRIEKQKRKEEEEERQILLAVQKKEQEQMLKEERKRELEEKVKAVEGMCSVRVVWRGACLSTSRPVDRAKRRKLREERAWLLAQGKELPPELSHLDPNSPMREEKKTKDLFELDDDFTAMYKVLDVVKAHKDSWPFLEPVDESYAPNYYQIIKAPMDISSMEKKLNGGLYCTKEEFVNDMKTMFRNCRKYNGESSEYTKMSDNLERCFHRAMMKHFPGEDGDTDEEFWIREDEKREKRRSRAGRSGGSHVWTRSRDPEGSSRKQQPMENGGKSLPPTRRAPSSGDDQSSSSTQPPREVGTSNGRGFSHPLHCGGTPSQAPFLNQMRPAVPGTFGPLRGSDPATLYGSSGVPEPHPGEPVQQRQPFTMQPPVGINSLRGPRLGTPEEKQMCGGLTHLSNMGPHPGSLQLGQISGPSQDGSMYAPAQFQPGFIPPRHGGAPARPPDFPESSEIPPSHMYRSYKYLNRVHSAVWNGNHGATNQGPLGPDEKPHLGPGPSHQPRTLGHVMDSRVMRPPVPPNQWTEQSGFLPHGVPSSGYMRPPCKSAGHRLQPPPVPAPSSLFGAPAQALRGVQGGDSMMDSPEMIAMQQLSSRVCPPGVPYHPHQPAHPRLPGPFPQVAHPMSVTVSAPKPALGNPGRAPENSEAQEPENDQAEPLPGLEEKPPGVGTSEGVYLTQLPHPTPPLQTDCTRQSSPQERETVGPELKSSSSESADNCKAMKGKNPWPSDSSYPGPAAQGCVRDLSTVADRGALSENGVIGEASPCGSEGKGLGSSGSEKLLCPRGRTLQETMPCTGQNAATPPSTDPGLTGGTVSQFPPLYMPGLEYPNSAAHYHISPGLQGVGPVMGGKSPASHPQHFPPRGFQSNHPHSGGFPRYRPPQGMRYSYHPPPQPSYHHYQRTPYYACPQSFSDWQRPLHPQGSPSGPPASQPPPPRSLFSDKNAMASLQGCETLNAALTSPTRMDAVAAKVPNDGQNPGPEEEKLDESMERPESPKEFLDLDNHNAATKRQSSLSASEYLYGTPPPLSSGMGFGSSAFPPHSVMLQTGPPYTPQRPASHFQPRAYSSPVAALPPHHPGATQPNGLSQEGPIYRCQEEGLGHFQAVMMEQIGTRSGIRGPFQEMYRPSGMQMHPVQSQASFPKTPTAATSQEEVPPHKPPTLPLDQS
Histone acetyltransferase KAT2A (Homo sapiens), sequence (Q92830 2-837 limits assumed): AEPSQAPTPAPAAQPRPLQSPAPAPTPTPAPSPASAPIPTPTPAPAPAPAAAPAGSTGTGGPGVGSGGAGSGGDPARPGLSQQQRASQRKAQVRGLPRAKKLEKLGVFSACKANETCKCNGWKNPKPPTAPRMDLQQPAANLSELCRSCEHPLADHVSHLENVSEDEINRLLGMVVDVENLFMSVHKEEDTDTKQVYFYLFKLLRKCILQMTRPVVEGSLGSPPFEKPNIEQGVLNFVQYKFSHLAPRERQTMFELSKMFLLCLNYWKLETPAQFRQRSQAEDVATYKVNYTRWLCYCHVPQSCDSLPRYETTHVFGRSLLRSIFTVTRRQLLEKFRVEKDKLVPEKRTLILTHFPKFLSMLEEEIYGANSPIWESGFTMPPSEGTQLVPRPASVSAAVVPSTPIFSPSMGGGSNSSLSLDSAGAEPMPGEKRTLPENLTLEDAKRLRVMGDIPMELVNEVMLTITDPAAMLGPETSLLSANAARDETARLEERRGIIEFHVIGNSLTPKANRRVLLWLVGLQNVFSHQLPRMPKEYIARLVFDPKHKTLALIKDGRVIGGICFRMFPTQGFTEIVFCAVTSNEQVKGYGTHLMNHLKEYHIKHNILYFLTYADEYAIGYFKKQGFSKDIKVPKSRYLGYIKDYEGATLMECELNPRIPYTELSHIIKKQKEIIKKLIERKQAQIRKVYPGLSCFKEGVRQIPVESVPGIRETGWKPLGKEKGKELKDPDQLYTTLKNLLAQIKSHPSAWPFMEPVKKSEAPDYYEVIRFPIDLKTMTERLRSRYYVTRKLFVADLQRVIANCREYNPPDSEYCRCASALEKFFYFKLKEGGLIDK

How did the Kd [1] turn out when `CN(C)CCCc1ccc(Nc2cnn(C)c(=O)c2Cl)cc1` was run?
Its Kd is 230 nM.

What about the Kd [2] of the same compound?
The Kd was 370 nM.

What does the source list for `COC(=O)c1cccc(NC(=O)N[C@H]2CCN(c3ccnc(Nc4ccc(F)cc4)n3)C2)c1`?
Activity (EpH4 [3]): inactive; Activity (EpH4 [4]): inactive; growth inhibition (GI) (4T1 [5]): Active; Activity (EpH4 [6]): inactive

For `CN(C)CCc1ccc(Nc2cnn(C)c(=O)c2Cl)cc1`, which “growth inhibition (GI)” value (4T1 [7]) is on record?
Its value is “Active”.

And the Activity (EpH4 [3])?
The Activity was “inactive”.

What about the Activity (EpH4 [4]) of the same compound?
The Activity was “Active”.

What about the Activity (EpH4 [6]) of the same compound?
Its Activity is “inactive”.

Which Kd [1] does the source give for `Cn1ncc(Nc2ccc(CCN)cc2)c(Br)c1=O` here?
The Kd was 0.24 nM.

What about the Kd [2] of the same compound?
Its Kd is 14 nM.

Which results are given for `Cn1ncc(Nc2ccc(CCN)cc2)c(Cl)c1=O`?
IC50 ([8]; read-out: IC50): 31000 nM; inhibition [9]: Active; Activity [10]: Active; inhibition [11]: Active; Kd [12]: 2200 nM; Activity [13]: Active; growth inhibition (GI) (4T1 [14]): Active

`CC(C)n1ncc(Nc2ccc(CN)cc2)c(Cl)c1=O` was tested. Which IC50 [8] did it give?
The IC50 was “Not Active”.

Which Kd [15] does the source give for `CN(C)CCCOc1ccc(-c2cc(NCCCn3cccn3)nc(S(C)(=O)=O)n2)cc1` here?
Its Kd is 120000 nM.
